Results: ChEMBL document CHEMBL1154616, “Synthesis and antitumor activity studies of some new fused 1,2,4-triazole derivatives carrying 2,4-dichloro-5-fluorophenyl moiety” (Eur J Med Chem, 2009)

Key:
Type in all cases: functional
NCI-H460 [1] = test: Anticancer activity against human NCI-H460 cells assessed as cell growth at 100 uM after 48 hrs by sulforhodamine B assay relative to control; details: NCI-H460, 48 h, read-out: Activity
Outline: (§1)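 Three-cell-line prescreen (NCI-H460 lung, MCF7 breast, SF 268 CNS), each preincubated on microtiter plates. The agent is added at a single concentration and cultures are incubated 48 h. Growth is read by sulphorhodamine B protein staining and reported as percent growth of treated versus untreated control cells; negative values indicate cell kill.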

MCF7 [2] = test: Anticancer activity against human MCF7 cells assessed as cell growth at 100 uM after 48 hrs by sulforhodamine B assay relative to control; details: MCF7, 48 h, read-out: Activity; outline: as §1
SF-268 [3] = test: Anticancer activity against human SF268 cells assessed as cell growth at 100 uM after 48 hrs by sulforhodamine B assay relative to control; details: SF-268, 48 h, read-out: Activity; outline: as §1
CCRF-CEM = test: Anticancer activity against human CCRF-CEM cells after 48 hrs by sulforhodamine B assay
Outline: (§2)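 Full 60-cell-line panel, compounds tested over a five-log dose range. Cells are preincubated on microtiter plates, the agent is added, and cultures run 48 h. The end point is sulphorhodamine B protein staining. GI50 is taken as the concentration giving 50% growth inhibition relative to untreated control cells.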

HL-60(TB) = test: Anticancer activity against human HL-60(TB) cells after 48 hrs by sulforhodamine B assay; details: HL-60, 48 h
Outline: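 Run within the full 60-cell-line panel across a five-log dose range. GI50 was taken as the concentration causing 50% growth inhibition relative to untreated control cells.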

K562 = test: Anticancer activity against human K562 cells after 48 hrs by sulforhodamine B assay; details: K562, 48 h; outline: as §2
MOLT-4 = test: Anticancer activity against human MOLT4 cells after 48 hrs by sulforhodamine B assay; details: MOLT-4, 48 h; outline: as §2
[4] = Anticancer activity against human […] cells after 48 hrs by sulforhodamine B assay; outline: as §2
SR = test: Anticancer activity against human SR cells after 48 hrs by sulforhodamine B assay
Outline: (§3)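 Cells from the 60-line full panel are preincubated on microtiter plates, then treated across a five-log dose range for 48 h. Growth is read with the protein-binding dye sulforhodamine B. GI50 is the concentration giving 50% growth inhibition relative to untreated control cells.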

A549 = test: Anticancer activity against human A549 cells after 48 hrs by sulforhodamine B assay; details: A549, 48 h; outline: as §2
EKVX = test: Anticancer activity against human EKVX cells after 48 hrs by sulforhodamine B assay; outline: as §2
HOP-92 = test: Anticancer activity against human HOP92 cells after 48 hrs by sulforhodamine B assay; details: HOP-92, 48 h; outline: as §2
NCI-H226 = test: Anticancer activity against human NCI-H226 cells after 48 hrs by sulforhodamine B assay; details: NCI-H226, 48 h; outline: as §2
NCI-H23 = test: Anticancer activity against human NCI-H23 cells after 48 hrs by sulforhodamine B assay; details: NCI-H23, 48 h; outline: as §2
NCI-H322M = test: Anticancer activity against human NCI-H322M cells after 48 hrs by sulforhodamine B assay; outline: as §2
NCI-H460 [5] = test: Anticancer activity against human NCI-H460 cells after 48 hrs by sulforhodamine B assay; details: NCI-H460, 48 h; outline: as §2
NCI-H522 = test: Anticancer activity against human NCI-H522 cells after 48 hrs by sulforhodamine B assay; details: NCI-H522, 48 h; outline: as §2
COLO 205 = test: Anticancer activity against human COLO205 cells after 48 hrs by sulforhodamine B assay; details: COLO 205, 48 h; outline: as §2
HCC 2998 = test: Anticancer activity against human HCC2998 cells after 48 hrs by sulforhodamine B assay; details: HCC 2998, 48 h; outline: as §2
HCT-15 = test: Anticancer activity against human HCT15 cells after 48 hrs by sulforhodamine B assay; details: HCT-15, 48 h; outline: as §2
HT-29 = test: Anticancer activity against human HT-29 cells after 48 hrs by sulforhodamine B assay; details: HT-29, 48 h; outline: as §2
KM12 = test: Anticancer activity against human KM12 cells after 48 hrs by sulforhodamine B assay; details: KM12, 48 h; outline: as §2
SW-620 = test: Anticancer activity against human SW620 cells after 48 hrs by sulforhodamine B assay; details: SW-620, 48 h; outline: as §3
SF-268 [6] = test: Anticancer activity against human SF268 cells after 48 hrs by sulforhodamine B assay; details: SF-268, 48 h; outline: as §2
SF-295 = test: Anticancer activity against human SF295 cells after 48 hrs by sulforhodamine B assay; details: SF-295, 48 h; outline: as §2
SF-539 = test: Anticancer activity against human SF539 cells after 48 hrs by sulforhodamine B assay; details: SF-539, 48 h; outline: as §2
SNB-19 = test: Anticancer activity against human SNB19 cells after 48 hrs by sulforhodamine B assay; details: SNB-19, 48 h; outline: as §2
SNB-75 = test: Anticancer activity against human SNB75 cells after 48 hrs by sulforhodamine B assay; details: SNB-75, 48 h; outline: as §3
U-251 = test: Anticancer activity against human U251 cells after 48 hrs by sulforhodamine B assay; details: U-251, 48 h; outline: as §3
LOX IMVI = test: Anticancer activity against human LOXIMVI cells after 48 hrs by sulforhodamine B assay; outline: as §2
Malme-3M = test: Anticancer activity against human MALME-3M cells after 48 hrs by sulforhodamine B assay; outline: as §2
SK-MEL-28 = test: Anticancer activity against human SK-MEL-28 cells after 48 hrs by sulforhodamine B assay; details: SK-MEL-28, 48 h; outline: as §2
UACC-62 = test: Anticancer activity against human UACC62 cells after 48 hrs by sulforhodamine B assay; details: UACC-62, 48 h; outline: as §3
UACC-257 = test: Anticancer activity against human UACC257 cells after 48 hrs by sulforhodamine B assay; details: UACC-257, 48 h; outline: as §3
IGROV-1 = test: Anticancer activity against human IGROV1 cells after 48 hrs by sulforhodamine B assay; details: IGROV-1, 48 h; outline: as §2
OVCAR-3 = test: Anticancer activity against human OVCAR-3 cells after 48 hrs by sulforhodamine B assay; details: OVCAR-3, 48 h; outline: as §2
OVCAR-4 = test: Anticancer activity against human OVCAR4 cells after 48 hrs by sulforhodamine B assay; details: OVCAR-4, 48 h; outline: as §2
OVCAR-5 = test: Anticancer activity against human OVCAR5 cells after 48 hrs by sulforhodamine B assay; details: OVCAR-5, 48 h; outline: as §2
OVCAR-8 = test: Anticancer activity against human OVCAR8 cells after 48 hrs by sulforhodamine B assay; details: OVCAR-8, 48 h; outline: as §2
SK-OV-3 = test: Anticancer activity against human SKOV3 cells after 48 hrs by sulforhodamine B assay; details: SK-OV-3, 48 h; outline: as §2
ACHN = test: Anticancer activity against human ACHN cells after 48 hrs by sulforhodamine B assay; outline: as §2
CAKI-1 = test: Anticancer activity against human Caki1 cells after 48 hrs by sulforhodamine B assay; details: CAKI-1, 48 h; outline: as §2
RXF 393 = test: Anticancer activity against human RXF393 cells after 48 hrs by sulforhodamine B assay; details: RXF 393, 48 h; outline: as §2
SN12C = test: Anticancer activity against human SN12C cells after 48 hrs by sulforhodamine B assay; outline: as §2
TK-10 = test: Anticancer activity against human TK10 cells after 48 hrs by sulforhodamine B assay; details: TK-10, 48 h; outline: as §3
UO-31 = test: Anticancer activity against human UO31 cells after 48 hrs by sulforhodamine B assay; details: UO-31, 48 h; outline: as §3
PC-3 = test: Anticancer activity against human PC3 cells after 48 hrs by sulforhodamine B assay; details: PC-3, 48 h; outline: as §2
DU-145 = test: Anticancer activity against human DU145 cells after 48 hrs by sulforhodamine B assay; details: DU-145, 48 h; outline: as §2
MCF7 [7] = test: Anticancer activity against human MCF7 cells after 48 hrs by sulforhodamine B assay; details: MCF7, 48 h; outline: as §2
NCI/ADR-RES = test: Anticancer activity against human NCI/ADR-RES cells after 48 hrs by sulforhodamine B assay; outline: as §2
MDA-MB-231 = test: Anticancer activity against human MDA-MB-231 cells after 48 hrs by sulforhodamine B assay; details: MDA-MB-231, 48 h; outline: as §2
[8] = Anticancer activity against human Hs 578T cells after 48 hrs by sulforhodamine B assay; outline: as §2
MDA-MB-435 = test: Anticancer activity against human MDA-MB-435 cells after 48 hrs by sulforhodamine B assay; details: MDA-MB-435, 48 h; outline: as §2
T47D = test: Anticancer activity against human T47D cells after 48 hrs by sulforhodamine B assay; outline: as §3

Fc1cc(C2=Nn3c(nnc3-c3cc(F)c(Cl)cc3Cl)SC2)c(Cl)cc1Cl
growth at 100 µM (NCI-H460 [1]): 6%
growth at 100 µM (MCF7 [2]): 44%
growth at 100 µM (SF-268 [3]): 26%
GI50 (CCRF-CEM): 22 µM
GI50 (HL-60(TB)): 80.4 µM
GI50 (K562): 17.8 µM
GI50 (MOLT-4): 16.9 µM
GI50 [4]: 6 µM
GI50 (SR): 25.4 µM
GI50 (A549): 23.7 µM
GI50 (EKVX): 24.6 µM
GI50 (HOP-92): 11.3 µM
GI50 (NCI-H226): 14.9 µM
GI50 (NCI-H23): 21.8 µM
GI50 (NCI-H322M): 29.1 µM
GI50 (NCI-H460 [5]): 17.6 µM
GI50 (NCI-H522): 24.2 µM
GI50 (COLO 205): 19 µM
GI50 (HCC 2998): 31.6 µM
GI50 (HCT-15): 20.2 µM
GI50 (HT-29): 20.1 µM
GI50 (KM12): 28.5 µM
GI50 (SW-620): 22.6 µM
GI50 (SF-268 [6]): 18.5 µM
GI50 (SF-295): 20.3 µM
GI50 (SF-539): 18.9 µM
GI50 (SNB-19): 22.7 µM
GI50 (SNB-75): 26.2 µM
GI50 (U-251): 20.4 µM
GI50 (LOX IMVI): 21.6 µM
GI50 (Malme-3M): 28.4 µM
GI50 (SK-MEL-28): 21.5 µM
GI50 (UACC-62): 13.3 µM
GI50 (UACC-257): 30.2 µM
GI50 (IGROV-1): 29.8 µM
GI50 (OVCAR-3): 11.5 µM
GI50 (OVCAR-4): 34.5 µM
GI50 (OVCAR-5): 56.8 µM
GI50 (OVCAR-8): 26 µM
GI50 (SK-OV-3): 29.2 µM
GI50 (ACHN): 26.6 µM
GI50 (CAKI-1): 20.6 µM
GI50 (RXF 393): 23.2 µM
GI50 (SN12C): 18.4 µM
GI50 (TK-10): 37.4 µM
GI50 (UO-31): 31.3 µM
GI50 (PC-3): 16.9 µM
GI50 (DU-145): 36.6 µM
GI50 (MCF7 [7]): 16.8 µM
GI50 (NCI/ADR-RES): 27.4 µM
GI50 (MDA-MB-231): 13.4 µM
GI50 [8]: 21.9 µM
GI50 (MDA-MB-435): 27.8 µM
GI50 (T47D): 4.93 µM
